In test [1] the target is T1, 5-hydroxytryptamine receptor 1A (Rattus norvegicus, UniProt P19327).
T1 sequence (P19327 whole entry): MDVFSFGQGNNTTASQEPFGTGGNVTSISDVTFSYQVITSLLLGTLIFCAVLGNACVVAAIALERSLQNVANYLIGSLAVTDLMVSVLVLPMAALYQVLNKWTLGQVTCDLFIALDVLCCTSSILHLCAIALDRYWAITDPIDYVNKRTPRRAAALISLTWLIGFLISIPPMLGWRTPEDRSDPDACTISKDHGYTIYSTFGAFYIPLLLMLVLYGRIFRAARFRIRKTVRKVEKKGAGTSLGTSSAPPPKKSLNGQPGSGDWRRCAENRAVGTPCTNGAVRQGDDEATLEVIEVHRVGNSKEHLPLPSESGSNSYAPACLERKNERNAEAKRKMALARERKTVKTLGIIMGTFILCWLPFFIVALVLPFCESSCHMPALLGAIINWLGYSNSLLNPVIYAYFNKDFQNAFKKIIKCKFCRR
Nature of the test: Displacement of [3H]5-HT from rat hippocampal 5-hydroxytryptamine 1A receptor with 10e-6 M ketanserin. The test is classed as tissue-based, Hippocampus. In outline:
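Rat hippocampal membranes, preincubated 15 min at 37 °C in 50 mM Tris-HCl pH 7.6. Assay buffer was 50 mM Tris-HCl with 4 mM CaCl2, 5.7 mM ascorbic acid and […], pH 7.6. Used 20 nM [3H]5-HT, 15 min at 37 °C, then filtration. IC50 from 2–3 experiments in triplicate (6–9 concentrations); Ki by Cheng–Prusoff.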

The target of test [2] is Sigma non-opioid intracellular receptor 1 (Rattus norvegicus, UniProt Q9R0C9). Nature of the test: Inhibitory activity against Sigma opioid receptor type 1 isolated from whole rat membranes using [3H](+)-pentazocine as radioligand. In outline: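 Membranes came from male Sprague–Dawley rat whole brain minus cerebellum and pons-medulla, in 50 mM Tris-HCl pH 7.8, washed four times. Incubated with [3H]-(+)-pentazocine 120 min at 25 °C, then filtered on polyethylenimine-soaked filters. Nonspecific binding was set with 10 µM haloperidol. IC50 from 2–3 experiments in triplicate (6–9 concentrations); Ki by Cheng–Prusoff.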

A short description of test [3]: Selectivity for 5-hydroxytryptamine 1A and sigma receptors. Also noted: reference not given here.
The species named for the next test is Cavia porcellus. Briefly: Selectivity for PCP and sigma receptors.

Experimental findings from ChEMBL document CHEMBL1129283, “New sigma and 5-HT1A receptor ligands: omega-(tetralin-1-yl)-n-alkylamine derivatives” (J Med Chem, 1996) are described below.

For orientation: Ki means a dissociation constant, usually derived from enzyme kinetics or from competition with a known ligand.

Sigma non-opioid intracellular receptor 1, sequence (Q9R0C9 whole entry): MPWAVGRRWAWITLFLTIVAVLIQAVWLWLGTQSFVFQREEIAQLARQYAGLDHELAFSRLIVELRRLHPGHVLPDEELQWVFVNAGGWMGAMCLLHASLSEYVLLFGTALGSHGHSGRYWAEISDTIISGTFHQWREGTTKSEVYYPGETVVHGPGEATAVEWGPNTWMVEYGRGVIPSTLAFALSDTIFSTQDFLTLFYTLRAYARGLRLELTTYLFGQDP

In test [1], `COc1cccc2c1CCCC2CCCN1CCNCC1` (stereo unspecified) displayed a Ki above 1430 nM. Turning to `COc1cccc2c1CCCC2CCCN1CCN(C2CCCCC2)CC1` (stereo unspecified), the values for the Ki in test [1] and in test [2] were 28.6 nM and 71 nM, respectively. Taken in the same sequence, the figures for `COc1cccc2c1CCCC2CCCN1CCN(Cc2ccccc2)CC1` (stereo unspecified) were 3.6 nM and 25.7 nM. In the case of `c1ccc2c(c1)CCCC2CCCN1CCN(C2=NCCCC2)CC1` (stereo unspecified), the Ki in test [1] is 44.2 nM; in test [2], 111 nM. Further, the Selectivity in test [3] worked out at 1. Turning to `COc1cccc2c1CCCC2CCCCN1CCN(C2=NCCCC2)CC1` (stereo unspecified), the Ki turned out to be 37.1 nM in test [1] and 396 nM in test [2]. As for `COc1cccc2c1CCCC2CCCNCCc1ccccc1` (stereo unspecified), the affinity in test [1], expressed as Ki, was 31.4 nM. With `C1=C(CCCN2CCN(Cc3ccccc3)CC2)c2ccccc2CC1`, in test [1], the affinity corresponds to a Ki of 214 nM. In the case of `COc1ccc2c(c1)C(CCCN1CCNCC1)CCC2` (stereo unspecified), the inhibition constant (Ki) in test [1] was above 1430 nM. The same measure, in the same setting: the value for `COc1cccc2c1CCCC2CCCNCCCc1ccccc1` (stereo unspecified) was 4.4 nM. The same measure, in the same setting: then `COc1cccc2c1CCCC2CCCNCCC1CCCc2ccccc21` (stereo unspecified), with 22.8 nM. In test [1], `COc1ccc2c(c1)C(CCCN1CCN(C3=NCCCC3)CC1)CCC2` (stereo unspecified) showed a Ki of 414 nM. The Selectivity in test [3] came to 14. In test [3], `COc1cccc2c1CCC=C2CCCN1CCN(Cc2ccccc2)CC1` registered a Selectivity above 10. For the compound `COc1cccc2c1CCCC2CCCNCCNc1ccccc1` (stereo unspecified), affinity in test [1] was put at a Ki of 14.1 nM. For the same compound, the Selectivity in the test filed under Cavia porcellus is 8; in test [3] it was 0.05.
